Source: PubChem BioAssay
Values without a mark were called inactive. Records with an inconclusive call do not appear. Active and inactive are the calls of the source.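 The calls were made as follows, unless noted: active = inhibition over a set limit, the all-compound mean plus 3 SD, in both replicate runs; inconclusive = over that limit in just one replicate run; inactive = at or under that limit in both runs.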

Legend:
[1] = S. cerevisiae growth inhibition in permissive medium (OD615), pilot counter-assay for S. cerevisiae lifespan shortening project, permissive growth control (AID 705;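 active = growth inhibition above 25% in both replicates, a cutoff set 3 SD above the mean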); details: OD615, 24 h, at 10 µM, stronger effect = higher value
Summary of the method: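 Material: engineered DeaD yeast; Compound: one dose 10 µM, DMSO 0.25% final; Detection: absorbance (optical density) at 615 nm; Buffer or medium: permissive raffinose/galactose medium; Timing: 24 h exposure, 30 °C.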

[2] = S. cerevisiae growth inhibition in restrictive medium, OD615, pilot screen, restrictive growth control, yeast lifespan reduction project (AID 706;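 active = growth inhibition above a set limit, 3 SD over mean compound inhibition, in both replicates, cut at about 43% in these data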;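 also: modified DeaD lifespan yeast strain shifted to restrictive glucose medium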); details: OD615, 48 h, at 10 µM, stronger effect = higher value
Summary of the method: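 Buffer or medium: restrictive glucose medium (CSMM-D); test system: modified S. cerevisiae; doses: single dose of 10 µM compound final, 0.25% DMSO; schedule: 48 h compound exposure at 30 °C; detection: absorbance (optical density) measured at 615 nm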

[3] = doxorubicin toxicity protection in MRP-1 cells – H69AR cells, CellTiter-Glo, duplicate, MRP-1 activator project, pilot screen (AID 807;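 active = viability increase at or above a cutoff of the median across tested compounds plus 3 SD, cut at about 8.5% in these data, passing the limit was not always enough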;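 also: compound pretreatment 18-22 h then 72 h combined with doxorubicin; 0% = doxorubicin alone and 100% = vehicle without doxorubicin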); details: H69AR viability with doxorubicin, CellTiter-Glo luminescence; at 10 µM; stronger effect = higher value
[4] = viability of HCT116 without oncogenic beta-catenin – human colon tumor cells, pilot screen (AID 823;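 active = cell viability at or below a set limit in both duplicate runs, the limit being the all-compound median minus 4 SD, cut at about 23% in these data, passing the limit was not always enough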;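 also: 0% = wells killed by 20 µM Hyamine and 100% = untreated DMSO cell wells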); details: HCT116 beta-catenin knockout viability, CellTiter-Glo, 60 h; at 10 µM; stronger effect = lower value
[5] = viability of PTEN-null HCT116 cells – cell-based, HCT116 clonal line, CellTiter-Glo, pilot screen (AID 824;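 active = viability at or below 27.92% in each of two runs, the all-compound median minus 4 SD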;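 also: 0% = 20 µM Hyamine control and 100% = vehicle cell control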); details: HCT116 PTEN-deleted viability, 60 h, at 10 µM, stronger effect = lower value
[6] = RAM pathway blockade in budding yeast – dse1pr::URA3 reporter, 5-FOA selection, pilot screen (AID 869);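 also: 0% = DMSO wells with no growth and 100% = 10 µM 1-NA-PP1 with full growth; RAM network block rescues cells from 5-FOA so hits raise OD615 growth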; details: S. cerevisiae dse1pr::URA3 5-FOA growth, OD615, 2 d; at 10 µM; stronger effect = higher value; strain carries analog-sensitive mutant Cbk1 kinase
[7] = RAM signaling pathway blockade in yeast – S. cerevisiae, Pdr1DBD-CYC8 efflux-inhibited sensitized strain, primary screen (AID 1298;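 active = RAM network inhibition above 8.4% in each of two replicates, 3 SD over the compound average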;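 also: 0% = DMSO untreated cells without growth and 100% = 10 µM 1-NA-PP1 full growth; higher means more yeast growth rescued from 5-FOA killing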); details: S. cerevisiae cbk1-as DSE1-URA3 strain, 5-FOA growth OD615, 2 d; at 50 µM; stronger effect = higher value

SMILES	growth inhibition [1]	growth inhibition [2]	viability increase [3]	viability [4]	viability [5]	inhibition [6]	RAM network inhibition [7]
COCc1cc(CN2CCCC2)c(O)c2ncccc12	-11.1%	-11.6%	0.15%	8.07% (active)	11.3% (active)	-0.255%	5.55%
CC1CCCCN1S(=O)(=O)c1coc(C(N)=O)c1 (stereo unspecified)	-12.1%	-13.6%	-2.18%	105%	96.8%	3%	0.05%
O=C(Nc1nnc(-c2ccc(F)cc2)o1)c1ccco1	-6.49%	-4.85%	-3.74%	97.5%	92.8%	1.46%	0.1%
CCCC(=O)NCCCCNC(=O)CCC	2.78%	2.44%	-0.9%	96.4%	101%	0.09%	4.07%
Cc1nn(-c2ccccc2)c2c1C(c1ccccc1)C(C#N)=C(N)O2 (stereo unspecified)	-13.1%	-12.2%	-2.62%	91.3%	87.8%	2.24%	10.5%
CCOC(=O)c1[nH]c2ccccc2c1NC(=O)CC(C)(C)C	5.14%	-9.95%	-3.69%	99.4%	96%	1.65%	1.45%
C=CCNC(=O)c1c(Cl)cccc1Cl	-12.2%	3.24%	-1.31%	90.5%	97.3%	0.94%	3.89%
C/C(NCCN1CCOCC1)=C(\C#N)C(N)=O	-3.8%	-6.1%	-0.51%	105%	97.6%	0.795%	7.19%
CCOC(=O)c1c(-c2ccccc2)c(C(C)=O)c(=O)n(C)c1C	-19%	-9.79%	-3.81%	95.9%	94.1%	4.63%	1.72%
Cn1c(C(C#N)C(=O)Cc2cccc3ccccc23)nc2ccccc21 (stereo unspecified)	-3.6%	-5.02%	-1.14%	81.5%	78.9%	2.59%	4.32%
COc1ccc(N2Cc3cccc(C(=O)N4CCN(C(=O)c5ccco5)CC4)c3C2=O)cc1	3.88%	11.3%	-1.86%	99.3%	91%	2.62%	3.36%
CCOc1cc(CN2CCSCC2)ccc1O	-8.12%	-9.94%	0.51%	97%	101%	0.825%	4.67%
O=C(CN1CCN(c2ccccc2F)CC1)c1ccc2cc[nH]c2c1	-12.6%	-6.94%	-4.1%	100%	84.7%	2.02%	0.99%
O=C(O)Cc1ccc(NC(=O)C2CC=CCC2C(=O)O)cc1 (stereo unspecified)	-7.36%	1.55%	1.02%	102%	104%	3.26%	8.93%
Cn1c(=O)oc2cc(S(=O)(=O)NC3CCCc4ccccc43)ccc21 (stereo unspecified)	-25.4%	-11.4%	-1.98%	92.4%	90.7%	3.1%	6.28%
N#CCCn1c(C(C#N)(CCC#N)CCC#N)nc2ccccc21	5.8%	5.04%	-0.72%	96.5%	99.4%	1.6%	1.63%
CN(C)S(=O)(=O)c1ccc2c(c1)c(=O)c(C(=O)N1CCOCC1)cn2C	-8.25%	2.44%	0.13%	103%	89.4%	1.79%	-0.67%
O=C(Nc1ccncc1)c1ccc2c(c1)OCCO2	1.55%	-11.1%	0.93%	85.6%	84%	1.98%	5.5%
